# Laboratory results as given in PubChem BioAssay.
# Activity calls are given as the source filed them.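 The calls were made as follows, unless noted: active = inhibition at or above 50% at 10 µM; inactive = inhibition below 50%.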
# What was measured:
# [1] = inhibitors of TNFa-induced NFkB p65 translocation, primary screen, imaging, HUVEC, MLSMR starter and 10KST1 sets (AID 438;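 active = inhibition above 20% together with a positive visual image hit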;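 also: compound added about 3h40 before a 20 min TNFalpha stimulation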;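 as to inhibition: signal is the nuclear over cytoplasmic p65 intensity ratio per well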); details: HUVEC TNFa-induced p65 nuclear translocation; cell count: measured here: nuclei count (cytotoxicity indicator), at 2.08 µM; inhibition: at 2 µM, stronger effect = higher value, 0% TNFa-plus-vehicle, 100% no-TNFa wells
# [2] = inhibitors of mutant huntingtin aggregation, primary screen, imaging, exon1htt(103Q)mCFP cells, high-content imaging (AID 483;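 active = visual image review flags a hit and inhibition of aggregation exceeds 20%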;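 also: compound exposure lasted 3 days before fixation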;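 as to nuclei count: percent of the per-plate median nuclei count of sample wells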); details: exon1htt(103Q)mCFP cell line, aggregate imaging, at 2 µM; inhibition of aggregation: stronger effect = higher value; nuclei count: measured here: cell count, toxicity
# [3] = inhibitors of E-selectin induction by TNFa, primary screen, imaging, HUVEC, immunofluorescence, MLSMR starter and 10KST1 sets (AID 487;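 active = visually confirmed hit in the image check and inhibition above 20%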;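 as to inhibition: signal is fraction of cell area covered by stained E-selectin grains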;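 as to nuclei count: 100% = median nuclei count of all wells on the same plate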); details: HUVEC TNFalpha-induced E-selectin immunofluorescence imaging, at 2 µM; inhibition: stronger effect = higher value; nuclei count: measured here: cell number, toxicity
# [4] = target: Voltage-gated potassium channel subunit beta-2 (Rattus norvegicus) (UniProt P62483); assay: KvBeta enzyme negative modulators, primary screen, biochemical, NADPH fluorescence (AID 622;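 active = fluorescence slope higher than the sample average by over 3 SD, cut at about -0.22 in these data, passing the limit was not always enough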;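 also: slope of raw intensity against log time taken from 70 to 1610 s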); details: recombinant KvBeta, 4-cyanobenzaldehyde reduction, at 10 µM, stronger effect = higher value
# [5] = target: Voltage-gated potassium channel subunit beta-2 (Rattus norvegicus) (UniProt P62483); assay: KvBeta positive modulators, primary screen, biochemical, NADPH fluorescence (AID 623;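 active = NADPH fluorescence slope more negative than the mean of all samples by about 3 SD, 99.7% confidence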;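 also: fluorescence intensity change per second fitted from 20 to 320 s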); details: Recombinant KvBeta, NADPH fluorescence decrease slope, 10 min; at 10 µM; stronger effect = lower value
# [6] = target: Alpha-2C adrenergic receptor (Homo sapiens) (UniProt P18825); assay: modulators of alpha2C/GIRK thallium flux, primary screen, cell-based, HEK293 alpha2C/GIRK1/2 (AID 624;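 active = fluorescence slope after compound addition differing from the mean of all screened samples at 99.7% confidence, in either direction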;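 also: slope of fluorescence ratio to pre-addition baseline per second over 15 to 24 s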); details: thallium flux BTC fluorescence, at 10 µM, actives lie on both sides
# [7] = inhibitors of larval lipid processing in zebrafish, primary screen, whole organism, PED6 fluorescence, gall bladder and intestine (AID 686;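 active = a full or partial loss of lipid-probe fluorescence in the fish gall bladder, intestine or both, judged by eye; inactive = no fluorescence loss, or compound toxic to the fish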;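 also: larvae 5 to 7 days old with five fish per well; signal comes from phospholipase A2 cleavage of quenched PED6 carried via bile; overnight exposure to compound and PED6 before scoring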); details: Zebrafish larvae PED6 lipid processing, fluorescence scoring; screened at 20 µM (by protocol)
# Summary of the method: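 system = live zebrafish larvae aged 5-7 days, whole organism | probe or stimulus = ingested quenched lipid PED6 at 100 nM | doses = 20 µM single dose | timing = overnight exposure | detection = fluorescence microscopy with visual scoring of gall bladder and intestine | read-out = visual per-well fluorescence inhibition score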
# [8] = inhibitors of Sendai virus-induced IRF3 signaling, primary screen, TLR/RLR signaling modifier project, cell-based, Sendai virus stimulus, luciferase, 10K MLSCN set (AID 602276); details: HEK293 RL24 IRF3 luciferase reporter, at 10 µM, stronger effect = higher value;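 also: firefly luciferase from ISG56 promoter only with Renilla not read in this screen; 0% = Sendai virus plus DMSO and 100% = medium plus DMSO without virus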
# [9] = inhibitors of poly I:C-induced TLR3 signaling, primary screen, cell-based, poly I:C stimulus, luciferase, 10K MLSCN set (AID 602277;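 active = inhibition of the reporter signal at or above 50%; inactive = inhibition below 50%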); details: HEK293-TLR3 RL24 IRF3 luciferase reporter, at 10 µM, stronger effect = higher value
# Chain of Voltage-gated potassium channel subunit beta-2 (Rattus norvegicus) (P62483 whole entry, looked up): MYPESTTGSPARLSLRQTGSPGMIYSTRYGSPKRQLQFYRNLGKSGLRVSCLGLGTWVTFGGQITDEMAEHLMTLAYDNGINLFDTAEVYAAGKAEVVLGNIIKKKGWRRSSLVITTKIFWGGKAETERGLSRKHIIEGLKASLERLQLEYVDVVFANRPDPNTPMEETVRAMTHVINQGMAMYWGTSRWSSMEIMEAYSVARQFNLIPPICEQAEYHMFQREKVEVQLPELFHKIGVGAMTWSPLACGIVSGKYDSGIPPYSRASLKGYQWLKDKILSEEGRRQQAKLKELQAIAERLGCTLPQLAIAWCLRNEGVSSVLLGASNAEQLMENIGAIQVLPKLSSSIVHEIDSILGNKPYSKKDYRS
# Chain of Alpha-2C adrenergic receptor (Homo sapiens) (P18825 whole entry, looked up): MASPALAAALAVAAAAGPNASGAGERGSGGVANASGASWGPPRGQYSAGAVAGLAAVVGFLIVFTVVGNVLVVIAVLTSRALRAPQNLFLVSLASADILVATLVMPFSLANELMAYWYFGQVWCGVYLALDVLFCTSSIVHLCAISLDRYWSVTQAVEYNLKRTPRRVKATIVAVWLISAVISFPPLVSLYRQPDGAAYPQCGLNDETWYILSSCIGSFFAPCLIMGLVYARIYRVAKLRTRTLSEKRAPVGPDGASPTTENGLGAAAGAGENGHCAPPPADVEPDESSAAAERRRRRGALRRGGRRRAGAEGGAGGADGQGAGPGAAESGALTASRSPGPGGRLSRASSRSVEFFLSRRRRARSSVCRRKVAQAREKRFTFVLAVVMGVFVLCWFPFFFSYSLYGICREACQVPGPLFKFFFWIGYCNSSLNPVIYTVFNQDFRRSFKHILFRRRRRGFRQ
SMILES,cell count [1],inhibition [1],inhibition of aggregation [2],nuclei count [2] [%],inhibition [3],nuclei count [3] [%],fluorescence slope [4],NADPH fluorescence slope [5],slope [6],outcome [7],inhibition [8],inhibition [9]
Cc1ccc2nc(C3CCN(CC(=O)N4CCCCCC4)CC3)[nH]c2c1,579,-13.8% (inactive),2.2% (inactive),101,-39.2% (inactive),111,-0.453 (inactive),-5.8e-05 (inactive),0.00562 (inactive),active; weak signal in gallbladder and intestine,8.23% (inactive),13.7% (inactive)
CCC(=O)Nc1cc(Cl)ccc1N1CCN(C(=O)CC)CC1,376,2.1% (inactive),16.1% (inactive),102,-17.9% (inactive),90.8,-0.465 (inactive),-1.2e-05 (inactive),0.00532 (inactive),inactive,18.6% (inactive),16.6% (inactive)
O=C(Cc1cccs1)N(c1ccccc1)C1C=CS(=O)(=O)C1 (configuration not stated),294,4.2% (inactive),-21.3% (inactive),110,8.4% (inactive),88.2,-0.376 (inactive),-5.4e-05 (inactive),0.0046 (inactive),inactive,10.7% (inactive),15.6% (inactive)
CNC(=O)CSc1nc2c(c(=O)n(C)c(=O)n2C)n1Cc1ccc(C)cc1,346,4% (inactive),15.9% (inactive),80.4,-12.3% (inactive),88.8,-0.37 (inactive),-5.6e-05 (inactive),0.00619 (inactive),inactive,6.2% (inactive),24.5% (inactive)
COc1ccc(-c2nsc(SCC(=O)Nc3cc(C)on3)n2)cc1,245,-7% (inactive),14.4% (inactive),84.3,50.5% (inactive),64.4,-0.396 (inactive),-2.2e-07 (inactive),0.0058 (inactive),inactive,21.4% (inactive),17.9% (inactive)
N#CCc1ccc(NC(=O)Nc2cccc(Cl)c2)cc1,321,-8.6% (inactive),-19.9% (inactive),85.4,-112% (inactive),137,-0.46 (inactive),-5.6e-05 (inactive),0.00505 (inactive),inactive,-26.8% (inactive),-62.7% (inactive)
Clc1ccc(Cl)c(-c2nn3c(Cn4cnc5ccccc54)nnc3s2)c1,566,15.8% (inactive),-6.5% (inactive),102,-91.4% (inactive),121,-0.446 (inactive),-3.8e-05 (inactive),0.00462 (inactive),inactive,13.6% (inactive),13.1% (inactive)
COC(=O)Cn1cnc2sc(C)c(S(=O)(=O)N3CCC(C)CC3)c2c1=O,543,-2.4% (inactive),-10.1% (inactive),106,-31.1% (inactive),101,-0.473 (inactive),-2.3e-05 (inactive),0.00523 (inactive),inactive,6.12% (inactive),8.67% (inactive)
COc1cccc(CN2C(=O)C3(C(C#N)=C(N)OC4=C3C(=O)CCC4)c3ccccc32)c1 (configuration not stated),352,-0.9% (inactive),-11.5% (inactive),94.1,-15.9% (inactive),77.7,-0.414 (inactive),-5.5e-05 (inactive),0.00531 (inactive),inactive,12.7% (inactive),14.6% (inactive)
Cc1ccc(NC(=O)COC(=O)c2ccn(C)n2)cc1,521,-2.1% (inactive),-15.4% (inactive),89.1,-28.3% (inactive),109,-0.39 (inactive),1.1e-05 (inactive),0.0046 (inactive),inactive,17.1% (inactive),22.3% (inactive)
Cc1cc(C)cc(N2C(=O)C3C4C=CC(C4)C3C2=O)c1 (configuration not stated),643,-4.8% (inactive),-4.9% (inactive),98.2,28% (inactive),99.1,-0.451 (inactive),-4.1e-05 (inactive),0.00599 (inactive),inactive,13.3% (inactive),14.4% (inactive)
CCC(=O)N(Cc1ccco1)c1nc(-c2cc(OC)ccc2OC)cs1,643,-8% (inactive),18.8% (inactive),100,-11.7% (inactive),101,-0.397 (inactive),-4.8e-05 (inactive),0.00497 (inactive),inactive,8.75% (inactive),7.6% (inactive)
CC(NC(=O)NC12CC3CC(CC(C3)C1)C2)C1CCCO1 (configuration not stated),356,2.9% (inactive),0.8% (inactive),80.4,1.7% (inactive),87.1,-0.439 (inactive),-2.2e-05 (inactive),0.00592 (inactive),inactive,15.3% (inactive),8.29% (inactive)
COc1ccc(OC)c(NC(=O)CSc2nnc(-c3ccco3)n2-c2ccccc2)c1,552,10.2% (inactive),9.3% (inactive),104,-59.6% (inactive),98.9,-0.466 (inactive),-3.5e-05 (inactive),0.00516 (inactive),inactive,12.9% (inactive),12.9% (inactive)
COc1cccc(NC(=O)N(CCCN2CCOCC2)C(C)c2cc3cccc(OC)c3o2)c1 (configuration not stated),863,5% (inactive),-3.4% (inactive),106,-93.2% (inactive),132,-0.433 (inactive),-6.3e-05 (inactive),0.00436 (inactive),inactive,16.5% (inactive),34.8% (inactive)
Cc1cccc(OCC(=O)Nc2ccc(N3CCCC3)cc2)c1C,553,-2.5% (inactive),-18.4% (inactive),93.1,-53.5% (inactive),83.5,-0.37 (inactive),-6.9e-05 (inactive),0.005 (inactive),inactive,7.46% (inactive),6.78% (inactive)
Cc1cc(N2C(=O)CC(N3CCN(c4ccc(C(=O)c5cccs5)cc4)CC3)C2=O)no1 (configuration not stated),654,10.8% (inactive),-3% (inactive),112,-31.2% (inactive),93.1,-0.392 (inactive),-4.4e-05 (inactive),0.00594 (inactive),inactive,-4.13% (inactive),-9.36% (inactive)
CCOC(=O)c1[nH]c2ccc(C)cc2c1NC(=O)CN1CCCCC1,672,13.7% (inactive),5.6% (inactive),93.3,-12% (inactive),87.9,-0.349 (inactive),-2.6e-05 (inactive),0.00444 (inactive),inactive,13.3% (inactive),14.1% (inactive)
CC(=O)NCCc1ccc(S(=O)(=O)NCc2ccc3c(c2)OCO3)cc1,587,-12.3% (inactive),-24.8% (inactive),89.5,35.7% (inactive),82.1,-0.356 (inactive),-4.4e-05 (inactive),0.00549 (inactive),inactive,4.45% (inactive),2.38% (inactive)
CCOC(=O)N1CCC(NC(=O)Cn2cc3c(n2)CCC(C)C3)CC1 (configuration not stated),420,-11.9% (inactive),0.7% (inactive),108,-5.4% (inactive),101,-0.479 (inactive),1.7e-05 (inactive),0.0047 (inactive),inactive,-10.4% (inactive),-9.33% (inactive)
O=C(Cn1[nH]c(=O)c2ccccc2c1=O)OCC(=O)N1CCCc2ccccc21,335,4.2% (inactive),-9% (inactive),98.2,-37% (inactive),117,-0.389 (inactive),-6e-05 (inactive),0.00579 (inactive),inactive,8.5% (inactive),10.3% (inactive)
O=C(CSc1nnc(-c2ccccn2)n1Cc1ccccc1)N1CCCC1,340,8.1% (inactive),7.9% (inactive),112,19.6% (inactive),97.4,-0.365 (inactive),-6.5e-05 (inactive),0.00635 (inactive),inactive,3.06% (inactive),2.57% (inactive)
COc1ccc(S(=O)(=O)N2CCN(S(=O)(=O)c3ccc4c(c3)OCCO4)CC2)cc1C,377,4% (inactive),-8.3% (inactive),114,15.9% (inactive),85,-0.223 (inactive),-5.5e-05 (inactive),0.00641 (inactive),inactive,16.8% (inactive),26.6% (inactive)
COc1ccc(S(=O)(=O)Nc2ccccc2SC)cc1C,664,-7.1% (inactive),12.2% (inactive),102,-125% (inactive),105,-0.346 (inactive),1.3e-05 (inactive),0.00618 (inactive),inactive,12.4% (inactive),22.4% (inactive)
CN1C(=O)c2oc3ccccc3c(=O)c2C1c1ccccn1 (configuration not stated),404,5.4% (inactive),-16.4% (inactive),106,-28.5% (inactive),87.5,-0.437 (inactive),-4.2e-05 (inactive),0.00452 (inactive),inactive,18% (inactive),12% (inactive)
O=C(CSc1ccccc1C(=O)NCCCN1CCCC1=O)NCc1ccco1,463,3.8% (inactive),-6.6% (inactive),98.6,-81.8% (inactive),118,-0.358 (inactive),-4.3e-05 (inactive),0.00452 (inactive),inactive,11.7% (inactive),12.7% (inactive)
